Reference: ChEMBL document CHEMBL2203171, “The use of small molecule probes to study spatially separated stimulus-induced signaling pathways” (Bioorg Med Chem Lett, 2012)
Active and inactive are the calls of the source. No cut-off for these calls is given here.

How the values were obtained:
[1] = target: Toll-like receptor 2 (Mus musculus) (UniProt Q9QUN7); assay: Inhibition of MyD88 recruitment to TLR2 in C57BL/6 mouse BMDM cells assessed as inhibition of HKSA-induced IkappaBalpha phosphorylation up to 90 mins by Western blot analysis; type: cell-based
Sequence of Toll-like receptor 2 (Mus musculus) (Q9QUN7 whole entry): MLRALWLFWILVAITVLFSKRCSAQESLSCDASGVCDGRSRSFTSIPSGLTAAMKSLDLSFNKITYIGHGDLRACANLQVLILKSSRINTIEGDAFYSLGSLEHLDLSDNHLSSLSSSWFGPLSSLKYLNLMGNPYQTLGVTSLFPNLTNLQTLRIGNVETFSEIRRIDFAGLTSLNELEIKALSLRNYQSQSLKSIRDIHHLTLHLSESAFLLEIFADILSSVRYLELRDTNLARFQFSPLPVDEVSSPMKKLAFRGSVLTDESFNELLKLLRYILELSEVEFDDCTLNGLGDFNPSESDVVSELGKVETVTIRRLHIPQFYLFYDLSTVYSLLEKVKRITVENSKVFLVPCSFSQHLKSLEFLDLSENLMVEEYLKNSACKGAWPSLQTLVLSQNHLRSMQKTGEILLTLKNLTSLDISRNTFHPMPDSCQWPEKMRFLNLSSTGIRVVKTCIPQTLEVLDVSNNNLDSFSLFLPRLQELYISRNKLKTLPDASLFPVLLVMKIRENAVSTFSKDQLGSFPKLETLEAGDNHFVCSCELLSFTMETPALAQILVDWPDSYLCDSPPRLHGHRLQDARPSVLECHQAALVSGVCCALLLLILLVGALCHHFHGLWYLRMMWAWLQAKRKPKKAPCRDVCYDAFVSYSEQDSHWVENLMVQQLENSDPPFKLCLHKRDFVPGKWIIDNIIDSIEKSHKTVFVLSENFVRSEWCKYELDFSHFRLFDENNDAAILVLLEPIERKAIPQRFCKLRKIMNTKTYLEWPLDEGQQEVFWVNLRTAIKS
In short: (§1)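 Bone marrow macrophages from C57BL/6 mice, grown in 70% growth medium (DMEM, 10% FBS) plus 30% L929-conditioned medium and given fresh medium 12-14 h before stimulation. Stimuli: IL-1 40 ng/ml, HKSA ~10^8 cfu/ml, pI:pC 50 μg/ml or CpG 10 μg/ml, ± compound at 10 μM (final) added from a 200x DMSO stock. IκBα and p38 profiled by immunoblot. Three independent experiments, quantitated and normalized.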

[2] = target: T1, Interleukin-1 receptor type 1 (Mus musculus) (UniProt P13504); assay: Inhibition of MyD88 recruitment to IL-1R in C57BL/6 mouse BMDM cells assessed as inhibition of IL1-induced p38 MAPK activity up to 90 mins; type: cell-based; in short: as §1
T1 sequence (whole entry): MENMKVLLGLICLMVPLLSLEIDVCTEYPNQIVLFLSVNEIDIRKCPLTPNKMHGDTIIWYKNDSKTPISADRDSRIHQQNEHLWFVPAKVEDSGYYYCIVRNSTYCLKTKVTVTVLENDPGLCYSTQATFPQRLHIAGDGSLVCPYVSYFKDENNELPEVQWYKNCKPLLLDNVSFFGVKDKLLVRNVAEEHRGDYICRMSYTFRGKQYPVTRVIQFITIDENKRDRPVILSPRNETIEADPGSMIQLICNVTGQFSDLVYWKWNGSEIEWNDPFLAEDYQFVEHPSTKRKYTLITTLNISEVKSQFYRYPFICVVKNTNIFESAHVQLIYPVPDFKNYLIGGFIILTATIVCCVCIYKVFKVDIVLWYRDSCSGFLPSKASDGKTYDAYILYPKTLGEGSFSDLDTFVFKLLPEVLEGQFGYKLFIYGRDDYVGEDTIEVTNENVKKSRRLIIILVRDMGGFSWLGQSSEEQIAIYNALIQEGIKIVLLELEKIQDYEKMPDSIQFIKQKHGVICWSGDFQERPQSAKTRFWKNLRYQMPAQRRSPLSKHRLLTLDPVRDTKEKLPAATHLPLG

[3] = target: T2, Inhibitor of nuclear factor kappa-B kinase subunit beta (Mus musculus) (UniProt O88351); assay: Inhibition of IKKbeta in C57BL/6 mouse BMDM cells assessed as inhibition of LPS-induced RelA phosphorylation at 25 uM after 5 mins by Western blot analysis; type: cell-based
T2 sequence (whole entry): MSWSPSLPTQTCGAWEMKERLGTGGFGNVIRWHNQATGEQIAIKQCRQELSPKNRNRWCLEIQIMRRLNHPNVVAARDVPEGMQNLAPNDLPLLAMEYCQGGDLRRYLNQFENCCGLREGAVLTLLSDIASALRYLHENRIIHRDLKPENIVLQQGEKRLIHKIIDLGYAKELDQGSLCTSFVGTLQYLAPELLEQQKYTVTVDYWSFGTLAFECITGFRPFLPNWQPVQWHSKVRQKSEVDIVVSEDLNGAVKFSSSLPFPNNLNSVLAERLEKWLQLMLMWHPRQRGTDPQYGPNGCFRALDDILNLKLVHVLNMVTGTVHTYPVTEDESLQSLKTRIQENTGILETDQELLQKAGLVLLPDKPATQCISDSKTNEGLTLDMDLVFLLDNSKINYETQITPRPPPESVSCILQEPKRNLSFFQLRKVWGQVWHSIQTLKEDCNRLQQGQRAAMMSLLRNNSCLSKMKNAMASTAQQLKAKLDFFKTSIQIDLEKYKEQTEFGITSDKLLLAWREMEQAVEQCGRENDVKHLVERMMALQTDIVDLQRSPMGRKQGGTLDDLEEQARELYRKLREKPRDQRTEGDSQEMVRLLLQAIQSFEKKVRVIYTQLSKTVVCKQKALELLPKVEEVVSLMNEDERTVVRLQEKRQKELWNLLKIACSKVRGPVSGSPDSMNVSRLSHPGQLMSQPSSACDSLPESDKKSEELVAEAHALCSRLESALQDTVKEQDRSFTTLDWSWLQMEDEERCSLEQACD
In short: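 C57BL/6 marrow-derived macrophages were cultured in 70% growth medium/30% L929-conditioned medium and refreshed 12-14 h before stimulation. Stimuli were TNF 40 ng/ml or LPS 100 ng/ml, ± compound at 25 μM from a 200x DMSO stock. Western blots tracked IKK, p38, IκBα and phospho-RelA. Results from three independent experiments were quantitated and normalized.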

[4] = target: T2, Inhibitor of nuclear factor kappa-B kinase subunit beta (Mus musculus); assay: Inhibition of IKKbeta in C57BL/6 mouse BMDM cells assessed as inhibition of TNFalpha-induced IkappaBalpha phosphorylation at 50 uM up to 90 mins by Western blot analysis; type: cell-based
[5] = target: T3, MAP kinase p38 (Mus musculus) (UniProt P47811+O08911+Q9WUI1+Q9Z1B7); assay: Inhibition of MAPK p38 in C57BL/6 mouse BMDM cells assessed as inhibition of TNFalpha-induced phosphorylation at 50 uM up to 90 mins by Western blot analysis; type: cell-based
[6] = target: T3, MAP kinase p38 (Mus musculus); assay: Inhibition of MAPK p38 in C57BL/6 mouse BMDM cells assessed as inhibition of LPS-induced phosphorylation at 50 uM up to 90 mins by Western blot analysis; type: cell-based
[7] = target: T2, Inhibitor of nuclear factor kappa-B kinase subunit beta (Mus musculus); assay: Inhibition of IKKbeta in C57BL/6 mouse BMDM cells assessed as inhibition of TNFalpha-induced IkappaBalpha phosphorylation at 25 uM by Western blot analysis

inhibition [1]	inhibition [2]	inhibition [3]	inhibition [4]	inhibition [5]	inhibition [6]	inhibition [7]	Structure (SMILES)
Active	–	–	–	–	–	–	O=C(CCCCCN1C(=O)CCC1=O)Oc1ccc2cc(C(C(=O)NCc3ccccc3)N(C(=O)Cc3ccc4c(c3)OCO4)C3CC3)ccc2c1 (centres undefined)
Active	inactive	Active	inactive	inactive	inactive	inactive	O=C(CCCCCN1C(=O)C=CC1=O)Oc1ccc2cc(C(C(=O)NCc3ccccc3)N(C(=O)Cc3ccc4c(c3)OCO4)C3CC3)ccc2c1 (centres undefined)
Active	–	–	–	–	–	–	O=C(CCCCCCCC(=O)ON1C(=O)CCC1=O)Oc1ccc2cc(C(C(=O)NCc3ccccc3)N(C(=O)Cc3ccc4c(c3)OCO4)C3CC3)ccc2c1 (centres undefined)
